The assay has as its target Mitogen-activated protein kinase 14 (Homo sapiens) (UniProt Q16539). The assay can be described thus: Inhibition of human SAPK2a using myelin basic protein as substrate at 100 uM after 40 mins in presence of [gamma-33P-ATP] by scintillation counting analysis. An outline of the steps:
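Radiometric [γ-33P]ATP assay (specific activity approx. 500 cpm/pmol) run by an outsourced service. Compound was added first from a 50x stock in DMSO, giving 2% DMSO final. Positive controls contained DMSO only; blanks used a reference inhibitor to set 0% activity. Reactions were started with MgATP mix, run 40 min at room temperature, and stopped with 3% phosphoric acid. They were spotted on P30 filtermat, washed in 75 mM phosphoric acid and methanol, and scintillation counted.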

Active and inactive are the calls of the source. The calls are words filed in the database; no cut-off is given here.

Mitogen-activated protein kinase 14 (Homo sapiens), sequence (Q16539 whole entry): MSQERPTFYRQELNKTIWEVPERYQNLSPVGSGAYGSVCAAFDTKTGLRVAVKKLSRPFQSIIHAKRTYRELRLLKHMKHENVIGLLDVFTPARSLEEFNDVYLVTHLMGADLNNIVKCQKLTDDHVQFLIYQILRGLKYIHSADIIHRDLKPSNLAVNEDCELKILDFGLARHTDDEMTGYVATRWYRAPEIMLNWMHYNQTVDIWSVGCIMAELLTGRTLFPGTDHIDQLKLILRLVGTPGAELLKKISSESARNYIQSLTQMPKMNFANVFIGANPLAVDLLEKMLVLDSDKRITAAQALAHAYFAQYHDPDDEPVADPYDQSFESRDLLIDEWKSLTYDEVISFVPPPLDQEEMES

Consider `CCOc1c(S(=O)(=O)NC2CC(C)(C)NC(C)(C)C2)ccc(Cl)c1Cl`, for which the inhibition entry was “inactive”.

The record behind these values is ChEMBL document CHEMBL4257486, “A novel allosteric inhibitor that prevents IKKβ activation” (Medchemcomm, 2018).
